From ChEMBL document CHEMBL3108710, “Discovery of a novel class of dimeric Smac mimetics as potent IAP antagonists resulting in a clinical candidate for the treatment of cancer (AZD5582)” (J Med Chem, 2013)
The source made the active and inactive calls. No cut-off for these calls is given here.

Legend:
[1] = Total plasma clearance in Han Wistar rat at 0.5 mg/kg, iv by LC-MS/MS analysis; assay type: ADME, organism-based; parameters: dose 0.5 mg/kg, route intravenous
Method in brief: (§1)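 Rat PK after a single intravenous bolus. Parameters derived from plasma levels: total plasma clearance, steady-state volume of distribution, half-life and AUC.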

[2] = target: T1, Baculoviral IAP repeat-containing protein 2 (Homo sapiens, UniProt Q13490); test: Binding affinity to cIAP1 in human MDA-MB-231 cells assessed as induction of protein degradation after 1 hr by ELISA; assay type: cell-based
MDA-MB-231 [3] = test: Antiproliferative activity against human MDA-MB-231 cells assessed as growth inhibition after 48 hrs by Alamar Blue assay; assay type: functional; conditions: MDA-MB-231, 48 h
[4] = AUC in Han Wistar rat at 0.5 mg/kg, iv by LC-MS/MS analysis; assay type: ADME, organism-based; parameters: dose 0.5 mg/kg, route intravenous; conditions: plasma; method in brief: as §1
[5] = Elimination half life in Han Wistar rat at 0.5 mg/kg, iv by LC-MS/MS analysis; assay type: ADME, organism-based; parameters: dose 0.5 mg/kg, route intravenous; conditions: in vivo, read-out: beta t1/2 (converted); method in brief: as §1
[6] = target: T1, Baculoviral IAP repeat-containing protein 2; test: Displacement of AbuRPFK-5FAM from GST-tagged cIAP1 BIR3 domain (L250 to G350) (unknown origin) after 20 mins by fluorescence polarization assay
Method in brief: (§2)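 Competitive fluorescence polarization binding assay. Measures displacement of a 5-carboxyfluorescein-tagged synthetic peptide from the AVPI groove of the isolated BIR domain.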

[7] = Volume of distribution at steady state in Han Wistar rat at 0.5 mg/kg, iv by LC-MS/MS analysis; assay type: ADME, organism-based; parameters: dose 0.5 mg/kg, route intravenous; conditions: in vivo, read-out: Vdss; method in brief: as §1
[8] = Aqueous solubility of the compound at pH 4 to 6; assay type: physicochemical
[9] = Aqueous equilibrium solubility of compound in phosphate buffer at pH 7.4 after 24 hrs by HPLC-UV analysis; assay type: physicochemical
[10] = Apparent permeability from apical to basolateral side in human Caco2 cells; assay type: ADME, cell-based; conditions: Caco-2
[11] = Volume of distribution at steady state in Han Wistar rat at 1 mg/kg, iv by LC-MS/MS analysis; assay type: ADME, organism-based; parameters: dose 1 mg/kg, route intravenous; conditions: in vivo, read-out: Vdss; method in brief: as §1
[12] = Total plasma clearance in Han Wistar rat at 1 mg/kg, iv by LC-MS/MS analysis; assay type: ADME, organism-based; parameters: dose 1 mg/kg, route intravenous; method in brief: as §1
[13] = Elimination half life in Han Wistar rat at 1 mg/kg, iv by LC-MS/MS analysis; assay type: ADME, organism-based; parameters: dose 1 mg/kg, route intravenous; conditions: in vivo, read-out: beta t1/2 (converted); method in brief: as §1
[14] = AUC in Han Wistar rat at 1 mg/kg, iv by LC-MS/MS analysis; assay type: ADME, organism-based; parameters: dose 1 mg/kg, route intravenous; conditions: plasma; method in brief: as §1
[15] = AUC in Han Wistar rat at 0.8 mg/kg, iv by LC-MS/MS analysis; assay type: ADME, organism-based; parameters: dose 0.8 mg/kg, route intravenous; conditions: plasma; method in brief: as §1
[16] = Volume of distribution at steady state in Han Wistar rat at 0.8 mg/kg, iv by LC-MS/MS analysis; assay type: ADME, organism-based; parameters: dose 0.8 mg/kg, route intravenous; conditions: in vivo, read-out: Vdss; method in brief: as §1
[17] = Total plasma clearance in Han Wistar rat at 0.8 mg/kg, iv by LC-MS/MS analysis; assay type: ADME, organism-based; parameters: dose 0.8 mg/kg, route intravenous; method in brief: as §1
[18] = Elimination half life in Han Wistar rat at 0.8 mg/kg, iv by LC-MS/MS analysis; assay type: ADME, organism-based; parameters: dose 0.8 mg/kg, route intravenous; conditions: in vivo, read-out: beta t1/2 (converted); method in brief: as §1
BT-549 = test: Growth inhibition of human BT549 cells; assay type: functional, cell-based
Mus musculus [19] = test: Induction of caspase-3 cleavage in tumor of CB17 SCID mouse xenografted with human MDA-MB-231 cells at 0.05 to 3 mg/kg, iv after 4 to 18 hrs by ELISA; assay type: functional, organism-based
Method in brief: (§3)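 Mice bearing MDA-MB-231 xenografts received a single intravenous dose. Intratumoral cIAP1 protein and cleaved caspase-3 levels were measured at 4, 6 and 18 h postdose.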

MDA-MB-231 [20] = test: Induction of apoptosis in human MDA-MB-231 cells assessed as caspase-3 cleavage at 0.5 to 1.5 nM preincubated for 1 to 3 hrs followed by compound-washout measured after 24 hrs by luciferase reporter gene assay; assay type: functional, cell-based
Method in brief: (§4)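 MDA-MB-231 cells were exposed to increasing compound concentrations for 1 or 3 h, rinsed, then given drug-free medium. Active caspase-3 per well was read at 24 h total. Survival was measured by MTS at 72 h total; 0% survival means complete cell death.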

[21] = target: T2, Baculoviral IAP repeat-containing protein 3 (Homo sapiens, UniProt Q13489); test: Binding affinity to cIAP2 in human MDA-MB-231 cells assessed as induction of protein degradation at 0.03 to 1 nM after 1 hr by Western blotting analysis; assay type: cell-based
Method in brief: (§5)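 MDA-MB-231 cells were treated with a range of compound concentrations. IAP protein levels were assessed by western blot: cIAP2 after 1 h, XIAP after 4 h.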

MIA PaCa-2 = test: Growth inhibition of human MIAPaCa2 cells; assay type: functional, cell-based
Homo sapiens = species on record: Homo sapiens; test: Growth inhibition of human 97-7 cells; assay type: functional
[22] = target: T3, E3 ubiquitin-protein ligase XIAP (Homo sapiens, UniProt P98170); test: Binding affinity to XIAP in human MDA-MB-231 cells assessed as effect on protein level at 0.1 to 100 nM after 4 hrs by Western blotting analysis; assay type: cell-based; method in brief: as §5
MDA-MB-231 [23] = test: Induction of apoptosis in human MDA-MB-231 cells assessed as cell death at 0.5 to 1.5 nM preincubated for 1 to 3 hrs followed by compound-washout measured after 72 hrs by MTS assay; assay type: functional, cell-based; method in brief: as §4
647-V = test: Growth inhibition of human 647V cells; assay type: functional, cell-based
[24] = target: T1, Baculoviral IAP repeat-containing protein 2; test: Binding affinity to cIAP1 in human MDA-MB-231 cells assessed as induction of protein degradation after 1 hr by Western blotting analysis; assay type: cell-based
[25] = target: T3, E3 ubiquitin-protein ligase XIAP; test: Inhibition of XIAP-caspase-9 interaction in human MDA-MB-231 cells at 1 uM after 4 hrs by immunoprecipitation assay; assay type: cell-based
Method in brief: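 MDA-MB-231 cells were left untreated or exposed to 1 μM compound for 4 h. Caspase-9 was immunoprecipitated from the lysates, and caspase-9–XIAP complexes were detected by blotting.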

MDA-MB-231 [26] = test: Antitumor activity against human MDA-MB-231 cells xenografted in CB17 SCID mouse assessed as tumor growth inhibition at 0.1 to 3 mg/kg, iv administered once a week for 2 weeks measured twice a week for 78 days; assay type: functional, organism-based
Method in brief: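 MDA-MB-231 tumors were implanted orthotopically in mice and grown to about 120 mm³ average. Vehicle or compound was then given intravenously once weekly for 2 weeks, at 0.1, 0.5 or 3.0 mg/kg. Tumor volume was measured twice weekly for 78 days and reported as geometric mean ± SE.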

Mus musculus [27] = test: Induction of cIAP1 degradation in tumor of CB17 SCID mouse xenografted with human MDA-MB-231 cells at 0.05 to 3 mg/kg, iv up to 18 hrs by ELISA; assay type: functional, organism-based; method in brief: as §3
[28] = Chemical stability of the compound assessed as amide hydrolysis at pH >8; assay type: physicochemical
[29] = target: T2, Baculoviral IAP repeat-containing protein 3; test: Displacement of AbuRPFK-5FAM from GST-tagged cIAP2 BIR3 domain (I235 to A336) (unknown origin) after 20 mins by fluorescence polarization assay; method in brief: as §2
[30] = target: T3, E3 ubiquitin-protein ligase XIAP; test: Displacement of AbuRPFK-5FAM from GST-tagged XIAP BIR3 domain (N252 to E350) (unknown origin) after 20 mins by fluorescence polarization assay; method in brief: as §2
[31] = Chemical stability of the compound assessed as amide hydrolysis at pH 1; assay type: physicochemical; conditions: buffer
[32] = Hydrolytic stability of the compound at pH 4 to 6; assay type: physicochemical; conditions: buffer
[33] = Photostability of the compound; assay type: physicochemical
[34] = target: T3, E3 ubiquitin-protein ligase XIAP; test: Displacement of AbuRPFK-5FAM from GST-tagged XIAP BIR2 domain ([…] to P260) (unknown origin) after 20 mins by fluorescence polarization assay; method in brief: as §2

T1 sequence (Q13490 whole entry): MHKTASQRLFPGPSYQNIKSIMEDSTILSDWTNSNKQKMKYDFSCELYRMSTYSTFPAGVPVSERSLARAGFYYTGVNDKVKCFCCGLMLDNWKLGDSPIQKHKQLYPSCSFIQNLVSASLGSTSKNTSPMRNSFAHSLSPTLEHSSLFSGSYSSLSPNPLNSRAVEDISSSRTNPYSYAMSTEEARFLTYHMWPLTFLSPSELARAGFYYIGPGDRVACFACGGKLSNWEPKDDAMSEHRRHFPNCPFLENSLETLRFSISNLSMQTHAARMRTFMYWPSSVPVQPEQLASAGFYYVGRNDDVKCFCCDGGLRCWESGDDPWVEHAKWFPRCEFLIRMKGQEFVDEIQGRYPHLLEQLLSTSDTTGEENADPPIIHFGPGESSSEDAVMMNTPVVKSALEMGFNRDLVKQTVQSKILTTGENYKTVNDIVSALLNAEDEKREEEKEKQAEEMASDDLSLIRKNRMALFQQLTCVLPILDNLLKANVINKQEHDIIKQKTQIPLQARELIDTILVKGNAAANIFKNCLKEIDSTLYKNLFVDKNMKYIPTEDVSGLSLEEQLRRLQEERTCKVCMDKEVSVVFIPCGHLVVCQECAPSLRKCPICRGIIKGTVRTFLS
T3 sequence (P98170 whole entry): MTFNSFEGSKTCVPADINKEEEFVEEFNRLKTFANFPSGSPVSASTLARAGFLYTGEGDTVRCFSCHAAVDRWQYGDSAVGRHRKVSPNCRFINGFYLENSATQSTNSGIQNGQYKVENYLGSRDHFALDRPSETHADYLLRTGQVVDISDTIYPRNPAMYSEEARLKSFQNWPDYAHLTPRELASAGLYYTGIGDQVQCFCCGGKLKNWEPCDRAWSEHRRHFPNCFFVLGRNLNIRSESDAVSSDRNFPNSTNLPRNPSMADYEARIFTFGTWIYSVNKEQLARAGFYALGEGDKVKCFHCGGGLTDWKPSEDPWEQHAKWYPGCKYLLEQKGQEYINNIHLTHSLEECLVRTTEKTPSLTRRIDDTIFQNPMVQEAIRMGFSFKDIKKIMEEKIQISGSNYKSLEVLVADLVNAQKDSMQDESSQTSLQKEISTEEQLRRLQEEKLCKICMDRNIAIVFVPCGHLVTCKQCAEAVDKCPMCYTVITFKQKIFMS
T2 sequence (Q13489 whole entry): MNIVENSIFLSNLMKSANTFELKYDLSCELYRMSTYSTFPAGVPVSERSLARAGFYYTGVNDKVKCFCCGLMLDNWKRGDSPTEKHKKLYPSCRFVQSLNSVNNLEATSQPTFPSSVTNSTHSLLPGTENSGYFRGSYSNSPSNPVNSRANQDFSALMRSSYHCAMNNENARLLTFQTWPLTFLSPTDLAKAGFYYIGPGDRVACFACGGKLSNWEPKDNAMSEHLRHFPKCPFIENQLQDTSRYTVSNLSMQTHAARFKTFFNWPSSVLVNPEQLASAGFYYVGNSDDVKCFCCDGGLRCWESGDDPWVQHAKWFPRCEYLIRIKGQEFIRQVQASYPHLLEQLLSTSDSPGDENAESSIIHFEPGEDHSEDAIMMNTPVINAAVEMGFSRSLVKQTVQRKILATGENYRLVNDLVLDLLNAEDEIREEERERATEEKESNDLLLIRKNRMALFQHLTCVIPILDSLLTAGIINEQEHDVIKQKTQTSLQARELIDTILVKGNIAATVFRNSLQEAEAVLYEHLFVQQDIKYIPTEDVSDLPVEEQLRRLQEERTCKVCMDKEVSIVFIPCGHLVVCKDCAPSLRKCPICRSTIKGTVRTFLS

Work on `CN[C@@H](C)C(=O)N[C@H](C(=O)N1CCC[C@H]1C(=O)N[C@H]1c2ccccc2C[C@H]1NC(=O)c1ccc(C(=O)N[C@@H]2Cc3ccccc3[C@@H]2NC(=O)[C@@H]2CCCN2C(=O)[C@@H](NC(=O)[C@H](C)NC)C2CCCCC2)cc1)C1CCCCC1` yielded a clearance [1] of 37 mL/min/kg, an EC50 [2] of 124 nM and a GI50 (MDA-MB-231 [3]) of 6 nM. For the same compound, the AUC [4] was 230 ng·h/mL, the half-life [5] was 6.6 h and the inhibition [6] was “Active”. The Vd [7] was 1.4 L/kg.
For `CN[C@@H](C)C(=O)N[C@H](C(=O)N1CCC[C@H]1C(=O)N[C@H]1c2ccccc2C[C@H]1OCC#CC#CCO[C@@H]1Cc2ccccc2[C@@H]1NC(=O)[C@@H]1CCCN1C(=O)[C@@H](NC(=O)[C@H](C)NC)C1CCCCC1)C1CCCCC1.Cl.Cl`, the solubility [8] was greater than 7000 µg/mL.
Compound `CN[C@@H](C)C(=O)N[C@H](C(=O)N1CCC[C@H]1C(=O)N[C@H]1c2ccccc2C[C@H]1OCC#CC#CCO[C@@H]1Cc2ccccc2[C@@H]1NC(=O)[C@@H]1CCCN1C(=O)[C@@H](NC(=O)[C@H](C)NC)C(C)(C)C)C(C)(C)C` has a solubility thermodynamic at 24 h [9] greater than 1000 µM, an EC50 [2] of 0.4 nM and a GI50 (MDA-MB-231 [3]) of less than 2.4 nM. For the same compound, the Papp A→B [10] was less than 0.1 ×10⁻⁶ cm/s.
`CN[C@@H](C)C(=O)N[C@H](C(=O)N1CCC[C@H]1C(=O)N[C@H]1c2ccccc2C[C@H]1OCCOCCO[C@@H]1Cc2ccccc2[C@@H]1NC(=O)[C@@H]1CCCN1C(=O)[C@@H](NC(=O)[C@H](C)NC)C1CCCCC1)C1CCCCC1` gave a Vd [11] of 1.9 L/kg, an EC50 [2] of 0.6 nM and a GI50 (MDA-MB-231 [3]) of less than 0.1 nM. For the same compound, the clearance [12] was 80 mL/min/kg, the half-life [13] was 1.2 h and the AUC [14] was 206 ng·h/mL.
With `CN[C@@H](C)C(=O)N[C@H](C(=O)N1CCC[C@H]1C(=O)N[C@H]1c2ccccc2C[C@H]1OCCCCCCO[C@@H]1Cc2ccccc2[C@@H]1NC(=O)[C@@H]1CCCN1C(=O)[C@@H](NC(=O)[C@H](C)NC)C1CCCCC1)C1CCCCC1` the AUC [15] was 262 ng·h/mL, the EC50 [2] was 0.1 nM and the GI50 (MDA-MB-231 [3]) was less than 0.1 nM. It also gave a Vd [16] of 1.4 L/kg, a clearance [17] of 45 mL/min/kg and a half-life [18] of 3.6 h.
For `CN[C@@H](C)C(=O)N[C@H](C(=O)N1CCC[C@H]1C(=O)N[C@H]1c2ccccc2C[C@H]1OCC#CC#CCO[C@@H]1Cc2ccccc2[C@@H]1NC(=O)[C@@H]1CCCN1C(=O)[C@@H](NC(=O)[C@H](C)NC)C1CCCCC1)C1CCCCC1` [listing 1 of 2 here], the “growth inhibition (GI)” value (BT-549) was “Active”, the Activity (Mus musculus [19]) was “Active” and the Activity (MDA-MB-231 [20]) was “Active”. For the same compound, the Activity [21] was “Active”, the “growth inhibition (GI)” value (MIA PaCa-2) was “Active” and the “growth inhibition (GI)” value (Homo sapiens) was “Active”. For the same compound, the Activity [22] was “inactive”, the Activity (MDA-MB-231 [23]) was “Active” and the “growth inhibition (GI)” value (647-V) was “Active”. For the same compound, the Activity [24] was “Dose-dependent effect”, the inhibition [25] was “Active” and the TGI (MDA-MB-231 [26]) was “Active”. For the same compound, the Activity (Mus musculus [27]) was “Active”.
In the case of `CN[C@@H](C)C(=O)N[C@H](C(=O)N1CCC[C@H]1C(=O)N[C@H]1c2ccccc2C[C@H]1OCC#CC#CCO[C@@H]1Cc2ccccc2[C@@H]1NC(=O)[C@@H]1CCCN1C(=O)[C@@H](NC(=O)[C@H](C)NC)C1CCCCC1)C1CCCCC1` [listing 2 of 2 here], the clearance [1] is reported as 50 mL/min/kg, the Stability [28] is reported as “Unstable” and the EC50 [2] is reported as 0.1 nM. It also gave an IC50 [29] of 21 nM, a GI50 (MDA-MB-231 [3]) of less than 0.06 nM and an AUC [4] of 166 ng·h/mL. For the same compound, the Papp A→B [10] was less than 0.1 ×10⁻⁶ cm/s, the half-life [5] was 0.5 h and the IC50 [30] was 15 nM. For the same compound, the IC50 [6] was 15 nM, the Stability [31] was “Unstable” and the Stability [32] was “Stable”. The Stability [33] was “Stable”, the IC50 [34] was 21 nM and the Vd [7] was 0.8 L/kg.
